Assay results pooled from the literature.
Each line is one published result; the experiments were not run side by side.
Sample: Caco-2

CC(C)NCC(O)COc1cccc2ccccc12 (centres unmarked)
Papp B→A (10 µM, 2 h): 200 nm/s

O=c1cc(-c2ccccc2)oc2cc(O)c(O)c(O)c12
Papp B→A (100 µg/mL, 2 h): 27.6 nm/s

N#Cc1ccc(C[C@H](NC(=O)Nc2ccc(F)cc2)C(=O)N2CCc3ccccc32)cc1
Papp B→A (100 µM, 2 h): 2180 nm/s

O=c1c(-c2ccc(O)cc2)coc2cc(O)ccc12
Papp B→A (100 µg/mL, 2 h): 49.8 nm/s

N#Cc1ccc(C[C@H](Nc2c(Nc3ccc(Br)cc3)c(=O)c2=O)C(=O)N2CCc3ccccc32)cc1
Papp B→A (100 µM, 2 h): 2490 nm/s

Oc1cc(O)c2c(c1)O[C@H](c1ccc(O)c(O)c1)[C@H](O)C2
Papp B→A (100 µg/mL, 2 h): 5.5 nm/s

N#C[C@@]1(c2ccc3c(N)ncnn23)O[C@H](CO)[C@@H](O)[C@H]1O
Papp B→A (10 µM, 2 h): 254 nm/s

C=CC(=O)NC1CCN(c2ncc3ncnc(Nc4ccc(Oc5ccc6c(c5)ncn6C)c(C)c4)c3n2)CC1
Papp B→A: ~90 nm/s

Cc1ccc(N(c2ccc(NC(=O)CN(C)c3ccccc3N3CCCC3=O)cc2)C(C)C)cc1
Papp B→A: 25.2 nm/s

CCCCCCOC(=O)NC(=N)c1ccc(NCc2nc3cc(C(=O)N(CCC(=O)OCC)c4ccccn4)ccc3n2C)cc1
Papp B→A (5 µM, 2 h): 11 nm/s

COc1ccc(-c2coc3cc(O)cc(O)c3c2=O)cc1
Papp B→A (100 µg/mL, 2 h): 212 nm/s

N#Cc1ccc(C[C@H](Nc2ncc(-c3ccc(F)cc3)o2)C(=O)N2CCc3ccccc32)cc1
Papp B→A (100 µM, 2 h): 2000 nm/s

CC(C)c1nc(N(C)S(C)(=O)=O)nc(-c2ccc(F)cc2)c1/C=C/[C@@H](O)C[C@@H](O)CC(=O)O
Papp B→A (5 µM, 2 h): 146 nm/s

Cc1cc(C)c(CNC(=O)c2cc(Cl)c3c(c2C)O[C@@](C)([C@H]2CC[C@H](N(C)C)CC2)O3)c(=O)[nH]1
Papp B→A (100 µM): 163 nm/s
